Measurements: ChEMBL document CHEMBL4477184, “Pelianthinarubins A and B, Red Pyrroloquinoline Alkaloids from the Fruiting Bodies of the Mushroom Mycena pelianthina” (J Nat Prod, 2016)
Active and inactive are the calls of the source.

Key:
Assay type in all cases: functional, organism-based
[1] = test system: Lepidium sativum; test: Herbicidal activity against Lepidium sativum
[2] = test system: Bacillus subtilis; test: Antibacterial activity against Bacillus subtilis after 24 hrs by plate diffusion assay
Method in brief: (§1)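 Paper discs (6 mm diameter, 0.5 mm thick) were loaded with 0.1 or 0.5 mg of sample dissolved in distilled water and dried under sterile conditions. The discs were then placed on agar plates inoculated with the test bacterium and incubated at 37 °C for 24 h.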

[3] = test system: Folsomia candida; test: Insecticidal activity against Folsomia candida
[4] = test system: Brevibacillus brevis; test: Antibacterial activity against Bacillus brevis after 24 hrs by plate diffusion assay; method in brief: as §1
[5] = test system: Escherichia coli; test: Antibacterial activity against Escherichia coli after 24 hrs by plate diffusion assay; method in brief: as §1
[6] = test system: Cladosporium cucumerinum; test: Antifungal activity against Cladosporium cucumerinum after 48 hrs by plate diffusion assay
Method in brief: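 Disc diffusion assay. Paper discs (6 mm) were loaded with 0.1 or 0.5 mg of sample from distilled water and dried under sterile conditions. The discs were laid on agar plates inoculated with Cladosporium cucumerinum, and the plates were incubated at 18 °C for 48 h.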

Measured: Activity

C[N+](C)(C)[C@H](C(=O)O)[C@H](O)c1cn([C@@H]2CCN3C4=C2C(=O)C(=O)c2[nH]cc(c24)C[C@H]3C(=O)O)cn1
inactive: all assays above

C[N+](C)(C)[C@@H](Cc1cn([C@@H]2CCN3C4=C2C(=O)C(=O)c2[nH]cc(c24)C[C@H]3C(=O)O)cn1)C(=O)O
inactive: all assays above
